# Source: ChEMBL document CHEMBL1132711 (J Med Chem, 1999)
# pEC50, pIC50, pKi: −log10 of the molar value.
# Columns and labels:
# Progesterone receptor [1] = target: T1, Progesterone receptor (Homo sapiens, UniProt P06401); assay: (§1) Compound was tested for agonistic activity by cotransfection assay against human Progesterone receptor in CV-1 cells; type: functional, cell-based
# T1 sequence (P06401 whole entry): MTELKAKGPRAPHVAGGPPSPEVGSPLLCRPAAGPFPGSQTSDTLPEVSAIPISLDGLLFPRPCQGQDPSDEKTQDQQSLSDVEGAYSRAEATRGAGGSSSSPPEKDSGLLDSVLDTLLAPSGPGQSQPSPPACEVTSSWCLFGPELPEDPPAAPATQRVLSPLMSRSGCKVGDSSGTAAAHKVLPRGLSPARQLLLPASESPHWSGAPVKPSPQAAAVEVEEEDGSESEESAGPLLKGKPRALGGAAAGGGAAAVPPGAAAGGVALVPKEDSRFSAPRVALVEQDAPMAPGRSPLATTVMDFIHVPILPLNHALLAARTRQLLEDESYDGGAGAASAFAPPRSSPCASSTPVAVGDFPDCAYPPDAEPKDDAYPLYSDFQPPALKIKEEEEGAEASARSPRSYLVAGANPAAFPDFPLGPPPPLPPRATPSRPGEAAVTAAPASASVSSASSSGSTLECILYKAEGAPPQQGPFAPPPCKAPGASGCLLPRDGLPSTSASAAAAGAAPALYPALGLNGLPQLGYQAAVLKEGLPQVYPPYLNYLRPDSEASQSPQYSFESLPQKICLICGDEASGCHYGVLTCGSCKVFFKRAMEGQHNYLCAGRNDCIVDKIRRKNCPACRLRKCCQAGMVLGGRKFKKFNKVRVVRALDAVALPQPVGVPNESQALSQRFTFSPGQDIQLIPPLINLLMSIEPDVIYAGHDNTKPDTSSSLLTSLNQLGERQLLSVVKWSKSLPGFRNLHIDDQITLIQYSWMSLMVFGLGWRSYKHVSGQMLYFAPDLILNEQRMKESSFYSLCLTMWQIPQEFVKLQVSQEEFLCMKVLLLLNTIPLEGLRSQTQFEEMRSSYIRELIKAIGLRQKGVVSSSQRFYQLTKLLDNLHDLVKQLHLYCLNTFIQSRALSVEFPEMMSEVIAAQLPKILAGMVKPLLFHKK
# Progesterone receptor [2] = target: T1, Progesterone receptor; assay: (§2) Agonistic activity by cotransfection assay against human Progesterone receptor in T47D cells; type: functional, cell-based
# Progesterone receptor [3] = target: T1, Progesterone receptor; assay: Compound was evaluated for its binding affinity against baculovirus expressed Progesterone receptor
# Glucocorticoid receptor = target: T2, Glucocorticoid receptor (Homo sapiens, UniProt P04150)
# T2 sequence (P04150 whole entry): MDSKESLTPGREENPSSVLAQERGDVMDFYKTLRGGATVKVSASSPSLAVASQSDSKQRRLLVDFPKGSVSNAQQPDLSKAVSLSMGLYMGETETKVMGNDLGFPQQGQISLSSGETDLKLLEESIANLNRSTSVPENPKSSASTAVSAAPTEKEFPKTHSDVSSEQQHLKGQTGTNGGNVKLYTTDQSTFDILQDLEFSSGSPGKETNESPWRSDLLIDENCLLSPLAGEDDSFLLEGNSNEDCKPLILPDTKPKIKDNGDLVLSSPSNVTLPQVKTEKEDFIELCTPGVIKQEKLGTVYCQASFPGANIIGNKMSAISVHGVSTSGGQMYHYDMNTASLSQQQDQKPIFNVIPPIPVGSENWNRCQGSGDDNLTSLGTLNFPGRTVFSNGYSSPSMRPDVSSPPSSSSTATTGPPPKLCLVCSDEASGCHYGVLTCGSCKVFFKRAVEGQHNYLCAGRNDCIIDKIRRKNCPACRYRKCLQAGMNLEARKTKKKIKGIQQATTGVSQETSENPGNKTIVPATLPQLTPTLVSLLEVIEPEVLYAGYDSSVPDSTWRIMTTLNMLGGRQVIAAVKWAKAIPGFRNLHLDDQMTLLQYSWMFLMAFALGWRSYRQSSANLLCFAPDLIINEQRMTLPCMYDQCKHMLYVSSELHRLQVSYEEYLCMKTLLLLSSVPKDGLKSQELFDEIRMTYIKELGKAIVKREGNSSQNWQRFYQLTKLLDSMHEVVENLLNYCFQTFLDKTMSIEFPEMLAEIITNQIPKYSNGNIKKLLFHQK
# [4] = target: T3, Progesterone receptor (Homo sapiens) (UniProt P06401); assay: as §1; type: functional, cell-based
# T3 sequence (whole entry): T1 sequence (P06401 whole entry)
# [5] = target: T3, Progesterone receptor (Homo sapiens); assay: as §2; type: functional, cell-based
# Procedure, shortened: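 T47D human breast cancer cells (high endogenous hPR) incubated with test compound in 96-well format; alkaline phosphatase expression measured by absorbance. […] EC50 from full dose–response curves; mean of at least three separate experiments in triplicate, or single experiment where no error given.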
# Androgen receptor = target: T4, Androgen receptor (Homo sapiens, UniProt P10275)
# T4 sequence (P10275 whole entry): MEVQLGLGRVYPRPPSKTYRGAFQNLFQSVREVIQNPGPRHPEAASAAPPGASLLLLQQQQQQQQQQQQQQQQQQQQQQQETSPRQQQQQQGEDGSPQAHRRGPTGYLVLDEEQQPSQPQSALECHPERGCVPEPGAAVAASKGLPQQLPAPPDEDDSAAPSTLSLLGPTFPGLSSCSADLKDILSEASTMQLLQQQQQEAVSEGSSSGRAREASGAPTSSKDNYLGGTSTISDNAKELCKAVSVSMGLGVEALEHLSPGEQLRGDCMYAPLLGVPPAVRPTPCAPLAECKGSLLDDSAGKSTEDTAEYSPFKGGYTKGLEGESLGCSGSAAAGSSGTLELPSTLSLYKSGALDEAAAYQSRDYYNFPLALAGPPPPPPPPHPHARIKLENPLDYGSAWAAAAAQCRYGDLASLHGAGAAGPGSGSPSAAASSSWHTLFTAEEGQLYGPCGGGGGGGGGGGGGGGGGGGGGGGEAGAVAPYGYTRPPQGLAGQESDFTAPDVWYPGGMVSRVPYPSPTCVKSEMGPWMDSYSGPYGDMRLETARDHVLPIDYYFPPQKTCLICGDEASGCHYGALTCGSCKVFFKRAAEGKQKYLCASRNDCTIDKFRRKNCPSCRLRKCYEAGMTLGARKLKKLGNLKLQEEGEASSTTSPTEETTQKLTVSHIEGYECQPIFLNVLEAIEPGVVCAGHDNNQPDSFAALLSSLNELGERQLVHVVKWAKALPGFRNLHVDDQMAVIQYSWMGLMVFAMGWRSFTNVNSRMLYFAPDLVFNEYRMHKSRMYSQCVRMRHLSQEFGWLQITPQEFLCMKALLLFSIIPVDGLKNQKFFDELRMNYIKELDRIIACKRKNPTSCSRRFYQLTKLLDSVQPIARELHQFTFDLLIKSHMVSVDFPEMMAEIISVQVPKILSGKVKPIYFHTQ
# Progesterone receptor [6] = target: T1, Progesterone receptor; assay: Agonistic effect on transcriptional activity in T47D cells expressing human Progesterone receptor; type: functional, cell-based
# Procedure, shortened: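 T47D human breast cancer cells, which express high levels of hPR, incubated with test compound. Readout is absorbance from induced alkaline phosphatase expression. […] Values are the mean of at least three separate experiments in triplicate; values without SEM are from a single experiment.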
# [7] = target: T3, Progesterone receptor (Homo sapiens); assay: (§3) Antagonistic activity by cotransfection assay against human Progesterone receptor in CV-1 cells; type: functional, cell-based
# Progesterone receptor [8] = target: T1, Progesterone receptor; assay: as §3; type: functional, cell-based
Compound,pEC50 (Progesterone receptor [1]),pEC50 (Progesterone receptor [2]),pKi (Progesterone receptor [3]),pKi (Glucocorticoid receptor),Efficacy [4],Efficacy [5],pKi (Androgen receptor),pEC50 (Progesterone receptor [6]),Efficacy [7],pIC50 (Progesterone receptor [8])
C[C@@H]1C(=O)C(C)(C)Nc2ccc3c(c21)[C@H](c1cccc(C(F)(F)F)c1)Oc1ccccc1-3,7.85,7.43,7.78,6.59,93%,85%,5.96,–,–,–
C[C@@H]1C(=O)C(C)(C)Nc2ccc3c(c21)[C@H](c1ccc(Cl)cc1)Oc1ccccc1-3,–,–,–,6.48,122%,97%,5.93,–,–,–
CC1=CC(C)(C)Nc2ccc3c(c21)/C(=C/c1cccc(F)c1)Oc1ccccc1-3,–,7.29,–,–,–,55%,–,–,–,–
CC1=CC(C)(C)Nc2ccc3c(c21)C(c1ccc(Cl)cc1)Oc1ccccc1-3 (centres undefined),–,–,–,–,–,48%,–,7.49,–,–
CC1(C)Nc2ccc3c(c2C(C)(C)C1=O)C(c1ccc(Cl)cc1)Oc1ccccc1-3 (centres undefined),8.01,–,8.28,–,36%,–,–,–,–,–
C[C@H]1CC(C)(C)Nc2ccc3c(c21)[C@H](c1ccc(Cl)cc1)Oc1ccccc1-3,7.41,–,8.00,–,39%,–,–,–,–,–
CC(=O)O[C@]1(C(C)=O)CC[C@H]2[C@@H]3C[C@H](C)C4=CC(=O)CC[C@]4(C)[C@H]3CC[C@@]21C,–,–,–,–,–,90%,–,–,–,–
CC1C(=O)C(C)(C)Nc2ccc3c(c21)/C(=C/c1cccc(F)c1)Oc1ccccc1-3 (centres undefined),8.06,7.60,8.46,5.33,155%,83%,6.25,–,–,–
CC1CC(C)(C)Nc2ccc3c(c21)/C(=C/c1cccc(F)c1)Oc1ccccc1-3 (centres undefined),7.33,–,8.20,–,114%,–,–,–,–,–
C[C@H]1C(=O)C(C)(C)Nc2ccc3c(c21)[C@H](c1ccc(Cl)cc1)Oc1ccccc1-3,–,–,–,6.04,102%,107%,6.16,–,–,–
CC1=CC(C)(C)Nc2ccc3c(c21)C(c1cccc(Cl)c1)Oc1ccc(F)cc1-3 (centres undefined),–,7.57,–,–,–,47%,–,–,–,–
C[C@H]1c2c(ccc3c2[C@H](c2ccc(Cl)cc2)Oc2ccccc2-3)NC(C)(C)[C@@H]1O,–,–,< 6.30,–,–,–,–,–,91%,6.34
C=C1CC(C)(C)Nc2ccc3c(c21)C(c1ccc(Cl)cc1)Oc1ccccc1-3 (centres undefined),6.91,–,–,–,30%,–,–,–,81%,5.76
C[C@@H]1C(=O)C(C)(C)Nc2ccc3c(c21)[C@H](c1cccc(F)c1)Oc1ccccc1-3,8.20,7.83,8.59,6.71,106%,96%,6.21,–,–,–
C[C@@H]1c2c(ccc3c2[C@H](c2ccc(Cl)cc2)Oc2ccccc2-3)NC(C)(C)[C@H]1O,–,–,< 6.30,–,–,–,–,–,69%,5.49
C[C@@H]1CC(C)(C)Nc2ccc3c(c21)[C@H](c1ccc(Cl)cc1)Oc1ccccc1-3,7.32,–,7.04,–,58%,–,–,–,56%,5.51
C[C@H]1C(=O)C(C)(C)Nc2ccc3c(c21)[C@H](c1cccc(F)c1)Oc1ccccc1-3,8.06,7.59,7.55,6.06,114%,107%,6.30,–,–,–
CC1=CC(C)(C)Nc2ccc3c(c21)C(C)Oc1ccc(Cl)cc1-3 (centres undefined),–,–,–,–,–,42%,–,–,–,–
CC1(C)CC(=O)c2c(ccc3c2C(c2ccc(Cl)cc2)Oc2ccccc2-3)N1 (centres undefined),–,–,7.61,–,–,–,–,–,84%,6.42
C[C@H]1C(=O)C(C)(C)Nc2ccc3c(c21)[C@H](c1cccc(C(F)(F)F)c1)Oc1ccccc1-3,7.80,7.20,6.91,6.60,66%,103%,6.09,–,–,–
C[C@@H]1C(=O)C(C)(C)Nc2ccc3c(c21)[C@H](c1ccccc1)Oc1ccccc1-3,8.00,7.63,8.18,6.60,92%,92%,6.14,–,–,–
CC1(C)C=Cc2c(ccc3c2C(c2ccc(Cl)cc2)Oc2ccccc2-3)N1 (centres undefined),5.89,–,7.98,–,28%,–,–,–,50%,6.85
C[C@H]1C(=O)C(C)(C)Nc2ccc3c(c21)[C@H](c1ccccc1)Oc1ccccc1-3,8.05,7.46,7.54,6.04,103%,102%,5.97,–,–,–
CC1C(=O)C(C)(C)Nc2ccc3c(c21)/C(=C/c1ccccc1)Oc1ccccc1-3 (centres undefined),7.77,7.74,8.31,6.17,133%,93%,5.92,–,–,–
